Experimental data taken from paper PMC5160999 (ChemMedChem, 2016).
Converted amounts (≈) assume the structure as drawn. Like-named read-outs stand apart in the source and are kept apart here.

Assays:
E. coli [1] = assay: E. coli growth inhibition assay; format: cell-based; conditions: Escherichia coli
Summary of the method: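 E. coli K-12 or BL21(DE3). Overnight starter culture diluted 1000-fold and grown to OD600 ~0.3, then diluted 500-fold into LB. Test compound added as a 3-fold series from 1 mm to 46 nm. Incubated 12 h at 37°C with shaking at 200 RPM; growth read as A600. IC50 by nonlinear regression. Rescue arm: farnesol 200 μm in the medium. Duplicate experiments, mean±SD.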

P. aeruginosa (PA01) = assay: P. aeruginosa growth inhibition assay; format: cell-based; conditions: Pseudomonas aeruginosa
Summary of the method: (§1)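 Strains: A. baumannii ATCC 19606, K. pneumoniae ATCC 27736 and P. aeruginosa PA01, grown overnight in cation-adjusted Mueller-Hinton broth. Cultures diluted 1000-fold in fresh broth, with test compound as a 3-fold series from 1 mm to 46 nm. Incubated overnight at 37°C, 200 RPM; OD600 read. Rescue arm: farnesol 200 μm in the medium. Duplicate experiments, mean±SD.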

A. baumannii [2] = assay: A. baumannii growth inhibition assay; format: cell-based; conditions: Acinetobacter baumannii
Summary of the method: as §1

[3] = tested on: E. coli, A. baumannii, K. pneumoniae and P. aeruginosa; assay: Synergy of 11 with fosmidomycin, mean over four Gram-negative bacteria; format: cell-based
EcFPPS = EcFPPS (Escherichia coli, UniProt P22939); assay: EcFPPS inhibition, phosphate release assay; format: biochemical, E. coli
Summary of the method: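 Purified recombinant FPPS (25 ng) preincubated with test compound for 10 min at room temperature in pH 7.0 buffer (10 mm HEPES, 150 mm NaCl, 5 mm MgCl2). Compound diluted from 1 mm to 1 nm. Reaction started with 50 μm GPP, 50 μm IPP, purine nucleoside phosphorylase, inorganic phosphatase and ~600 μm MESG.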

M. smegmatis = M. smegmatis growth inhibition; format: cell-based, Mycobacterium smegmatis
HEK293 = HEK293 toxicity assay; format: cell-based; conditions: Homo sapiens, HEK293, read-out: IC50 HEK293
[4] = tested on: S. aureus (Newman strain); assay: S. aureus growth inhibition assay; format: cell-based; conditions: Staphylococcus aureus, read-out: IC50 S. aureus
Summary of the method: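 S. aureus Newman grown overnight in tryptic soy broth, then diluted 1000-fold in fresh medium. Test compound dosed as a 3-fold series from 1 mm to 46 nm. Incubated at 37°C, 200 RPM, overnight; growth read as OD600.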

[5] = tested on: E. coli, P. aeruginosa, K. pneumoniae and A. baumannii; assay: Growth inhibition, four Gram-negative bacteria taken together; format: cell-based; conditions: read-out: IC50, activity against all four Gram-negatives
K. pneumoniae [6] = assay: K. pneumoniae growth inhibition assay; format: cell-based; conditions: Klebsiella pneumoniae
Summary of the method: as §1

[7] = tested on: E. coli BL21(DE3) with PaFPPS overexpression; assay: Growth inhibition of E. coli overexpressing PaFPPS; format: cell-based; conditions: Escherichia coli
E. coli [8] = assay: Synergy/antagonism two-drug combination assay, E. coli; format: cell-based
SmFPPS = SmFPPS (Schistosoma mansoni, UniProt G4VEL6); assay: SmFPPS inhibition, phosphate release assay; format: biochemical
Summary of the method: (§2)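 Purified enzyme (25 ng) preincubated with inhibitor for 10 min at room temperature in pH 7.0 buffer (10 mM HEPES, 150 mM NaCl, 5 mM MgCl2). Inhibitor stocks were 10 mM in DMSO or basic water, serially diluted from 1 mM to 1 nM. Reaction mix: 50 μM GPP, 50 μM IPP, purine nucleoside phosphorylase, inorganic phosphatase, ~600 μM MESG.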

PaFPPS = PaFPPS (Pseudomonas aeruginosa, UniProt Q9HWY4); assay: PaFPPS inhibition, phosphate release assay; format: biochemical
Summary of the method: as §2

[9] = biological target: T1, human geranylgeranyl diphosphate synthase (HsGGPPS) (Homo sapiens, UniProt O95749); assay: HsGGPPS inhibition; format: biochemical
T1 sequence (O95749 1-300): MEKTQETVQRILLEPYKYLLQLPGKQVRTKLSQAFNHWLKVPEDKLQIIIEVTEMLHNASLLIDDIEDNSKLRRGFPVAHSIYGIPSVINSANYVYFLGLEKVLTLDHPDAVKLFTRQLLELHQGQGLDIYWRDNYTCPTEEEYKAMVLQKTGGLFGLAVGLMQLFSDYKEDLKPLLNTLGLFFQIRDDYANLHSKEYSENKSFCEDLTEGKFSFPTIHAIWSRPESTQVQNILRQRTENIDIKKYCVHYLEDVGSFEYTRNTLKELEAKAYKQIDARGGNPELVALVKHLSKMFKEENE

P. aeruginosa = assay: Synergy/antagonism two-drug combination assay, P. aeruginosa; format: cell-based
A. baumannii [10] = assay: Synergy/antagonism two-drug combination assay, A. baumannii; format: cell-based
B. subtilis = B. subtilis growth inhibition assay; format: cell-based; conditions: Bacillus subtilis, read-out: IC50 B. subtilis
Summary of the method: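 B. subtilis ATCC 6051 grown overnight in LB and diluted 1000-fold in fresh LB. Test compound added as a 3-fold series from 1 mm to 46 nm. Incubated overnight at 37°C with shaking at 200 RPM; inhibition read from OD600.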

K. pneumoniae [11] = assay: Synergy/antagonism two-drug combination assay, K. pneumoniae; format: cell-based
HsFPPS = biological target: T2, HsFPPS (Homo sapiens, UniProt P14324); assay: HsFPPS inhibition, phosphate release assay; format: biochemical, H. sapiens
T2 sequence (P14324 1-419): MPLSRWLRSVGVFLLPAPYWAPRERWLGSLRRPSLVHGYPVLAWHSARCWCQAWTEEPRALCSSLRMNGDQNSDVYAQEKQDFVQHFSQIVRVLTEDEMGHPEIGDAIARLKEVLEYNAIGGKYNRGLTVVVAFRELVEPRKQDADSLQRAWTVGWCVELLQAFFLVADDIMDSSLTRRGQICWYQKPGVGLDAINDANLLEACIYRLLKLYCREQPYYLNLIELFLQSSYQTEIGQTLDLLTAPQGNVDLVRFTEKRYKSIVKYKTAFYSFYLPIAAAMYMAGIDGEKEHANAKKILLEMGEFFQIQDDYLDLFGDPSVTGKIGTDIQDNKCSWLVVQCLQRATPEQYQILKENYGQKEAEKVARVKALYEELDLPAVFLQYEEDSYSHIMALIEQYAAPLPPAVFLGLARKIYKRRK

TbFPPS = TbFPPS (Trypanosoma brucei, UniProt Q86C09); assay: TbFPPS inhibition, phosphate release assay; format: biochemical
Summary of the method: as §2

[12] = E. coli, combination of 11 with fosmidomycin
[13] = P. aeruginosa, combination of 11 with fosmidomycin
[14] = A. baumannii, combination of 11 with fosmidomycin
[15] = K. pneumoniae, combination of 11 with fosmidomycin

Sequence of EcFPPS (P22939 whole entry): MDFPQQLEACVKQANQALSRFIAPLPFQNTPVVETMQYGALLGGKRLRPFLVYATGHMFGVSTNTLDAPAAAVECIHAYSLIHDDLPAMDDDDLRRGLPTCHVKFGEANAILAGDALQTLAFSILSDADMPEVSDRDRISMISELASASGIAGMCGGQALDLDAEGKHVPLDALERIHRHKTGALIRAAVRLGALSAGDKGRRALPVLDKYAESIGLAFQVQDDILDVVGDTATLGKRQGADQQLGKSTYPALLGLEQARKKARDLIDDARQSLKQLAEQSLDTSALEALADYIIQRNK

With O=P([O-])(O)C(C[n+]1ccn(CCCc2ccc(F)c(F)c2)c1)P(=O)(O)O (stereo not shown) [compound 11, Hydrogen (2-(3-(3-(3,4-difluorophenyl)propyl)-1H-imidazol-3-ium-1-yl)-1-phosphonoethyl) phosphonate] the IC50 (E. coli [1]; read-out: IC50 E. coli) was 2.1 ± 0.57 µg/mL (≈ 5.12 µM), the IC50 (E. coli [1]; read-out: IC50 with RA) was 19 ± 4.1 µg/mL (≈ 46.3 µM) and the IC50 (E. coli [1]; read-out: IC50 without RA) was 2.1 ± 0.57 µg/mL (≈ 5.12 µM). The IC50 (P. aeruginosa (PA01); read-out: IC50 P. aeruginosa) was 3.5 ± 0.78 µg/mL (≈ 8.53 µM), the IC50 (P. aeruginosa (PA01); read-out: IC50 with RA) was 23 ± 7.8 µg/mL (≈ 56.1 µM) and the IC50 (P. aeruginosa (PA01); read-out: IC50 without RA) was 3.5 ± 0.78 µg/mL (≈ 8.53 µM). The IC50 (A. baumannii [2]; read-out: IC50 A. baumannii) was 2.8 ± 0.7 µg/mL (≈ 6.83 µM), the IC50 (A. baumannii [2]; read-out: IC50 with RA) was 18 ± 4.9 µg/mL (≈ 43.9 µM) and the IC50 (A. baumannii [2]; read-out: IC50 without RA) was 2.8 ± 0.7 µg/mL (≈ 6.83 µM). For the same compound, the “mean FICI” value [3] was 0.42 ± 0.17, the IC50 (EcFPPS) was 120 ± 25 nM and the IC50 (M. smegmatis; Mycolicibacterium smegmatis, read-out: IC50 M. smegmatis, cell growth inhibition) was about 7 µg/mL (≈ 17.1 µM). For the same compound, the “IC50 M. smegmatis” value (M. smegmatis; cell growth inhibition) was 6.8 ± 3.0 µg/mL (≈ 16.6 µM), the IC50 (HEK293) was 27 ± 4 µg/mL (≈ 65.8 µM) and the IC50 [4] was over 100 µg/mL. For the same compound, the IC50 [5] was 1 to 4 µg/mL (≈ 2.44 to 9.75 µM), the IC50 (K. pneumoniae [6]; read-out: IC50 K. pneumoniae) was 2.3 ± 0.49 µg/mL (≈ 5.61 µM) and the IC50 (K. pneumoniae [6]; read-out: IC50 with RA) was 13 ± 1.8 µg/mL (≈ 31.7 µM). It also gave an IC50 (K. pneumoniae [6]; read-out: IC50 without RA) of 2.3 ± 0.49 µg/mL (≈ 5.61 µM), an IC50 ([7]; BL21-DE3, read-out: IC50 with RA) of 19 ± 2.4 µg/mL (≈ 46.3 µM) and an IC50 ([7]; BL21-DE3, read-out: IC50 without RA) of 1.6 ± 0.35 µg/mL (≈ 3.9 µM). The FICI (E. coli [8]; E. coli cell growth, combination of 32 and 11) was 0.31 ± 0.099, the FIC (E. coli [8]; [12]) was 0.24 ± 0.023 and the “FIC Index” value (E. coli [8]; [12]) was 0.39 ± 0.15. For the same compound, the MIC (E. coli [8]; Escherichia coli) was 6 µg/mL, the IC50 (SmFPPS) was 570 ± 110 nM and the IC50 (PaFPPS) was 320 ± 68 nM. For the same compound, the IC50 [9] was 390 ± 73 nM, the FIC (P. aeruginosa; [13]) was 0.27 ± 0.057 and the “FIC Index” value (P. aeruginosa; [13]) was 0.44 ± 0.12. The MIC (P. aeruginosa; Pseudomonas aeruginosa) was 10 µg/mL, the FIC (A. baumannii [10]; [14]) was 0.37 ± 0.17 and the “FIC Index” value (A. baumannii [10]; [14]) was 0.64 ± 0.23. The MIC (A. baumannii [10]; Acinetobacter baumannii) was 6 µg/mL, the IC50 (B. subtilis) was 39 ± 13 µg/mL (≈ 95.1 µM) and the FIC (K. pneumoniae [11]; [15]) was 0.097 ± 0.012. For the same compound, the “FIC Index” value (K. pneumoniae [11]; [15]) was 0.22 ± 0.026, the MIC (K. pneumoniae [11]; Klebsiella pneumoniae) was 6 µg/mL and the IC50 (HsFPPS) was 65 ± 12 nM. The IC50 (TbFPPS) was 120 ± 26 nM.
